# Bioassay records (PubChem BioAssay)
# E-selectin induc: induces E-selectin expression in human endothelial cells | activation, % at 7.58 µM | HUVEC E-selectin immunofluorescence imaging; normalized: neutral wells 0, TNF-alpha wells 100 | hit rate 0.37% among 260,000 | P16581 | AID 686992;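 active = mean E-selectin-positive cell signal at least 10% of the positive control, reached in at least 60% of replicates, without over 20% cell loss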
# Target sequence (P16581 whole entry, looked up): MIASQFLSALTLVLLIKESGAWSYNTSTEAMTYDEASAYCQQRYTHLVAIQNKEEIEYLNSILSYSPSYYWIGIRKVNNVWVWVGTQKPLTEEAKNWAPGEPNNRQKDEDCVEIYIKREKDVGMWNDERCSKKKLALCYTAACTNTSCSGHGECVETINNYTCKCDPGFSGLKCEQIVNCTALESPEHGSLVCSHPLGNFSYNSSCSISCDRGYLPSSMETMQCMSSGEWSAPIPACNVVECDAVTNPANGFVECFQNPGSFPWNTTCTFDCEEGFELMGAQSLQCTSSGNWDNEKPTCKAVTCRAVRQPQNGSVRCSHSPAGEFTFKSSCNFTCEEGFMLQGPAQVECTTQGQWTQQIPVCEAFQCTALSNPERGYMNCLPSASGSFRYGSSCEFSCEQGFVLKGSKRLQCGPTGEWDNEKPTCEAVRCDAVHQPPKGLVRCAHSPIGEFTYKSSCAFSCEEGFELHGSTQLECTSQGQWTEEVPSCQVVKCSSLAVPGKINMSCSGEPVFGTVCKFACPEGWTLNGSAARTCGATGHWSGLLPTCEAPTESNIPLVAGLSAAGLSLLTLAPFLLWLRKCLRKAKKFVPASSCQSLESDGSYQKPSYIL
#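 Test system: HUVEC | Signal: Immunofluorescence imaging | Read-out: Percent E-selectin-positive cells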
# XiGFP reactiv: reactivates the inactive X chromosome in mouse fibroblasts | hit rate 0.055% among 360,000 | activation, % at 7.58 µM | XiGFP mouse fibroblasts, % GFP-positive cells imaging, 3 d; cells co-treated with 5-aza-dC sensitizer; scaled so ellipticine positive control = 100% | AID 743238;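 active = mean normalized replicate activation at least 10% and every replicate at or above 10%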;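 also: 0% = median of on-plate neutral control wells and 100% = ellipticine 6 µM median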
#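 System: 68-5-11 XiGFP fibroblast line; Timing: 3 days compound exposure; Compound dosing: one concentration, pinned; Benchmarks: positive control ellipticine, 6 µM final; Buffer or medium: DMEM containing 5-aza-dC.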
# * marks the source's active call; other numbers are inactive results; . = not tested or not shown. Shown is part of a subset that was picked to be rich in hits.
SMILES,E-selectin induc,XiGFP reactiv
COc1ccc(NC(=O)N(C)C[C@@H]2Oc3c(NS(=O)(=O)c4cn(C)cn4)cccc3C(=O)N([C@@H](C)CO)C[C@H]2C)cc1,27.6*,0.0
CO[C@H]1CN(C)C(=O)c2cc(NS(C)(=O)=O)ccc2OC[C@H](C)N(S(C)(=O)=O)C[C@@H]1C,-0.2,0.4
O=C(NCc1ccccc1)C1C(=O)Nc2ccccc2C(=O)N1C1CCCC1 (stereo not drawn),-0.1,0.0
Cc1cc2nc(-c3nnnn3-c3c(C)cccc3C)c(=O)[nH]c2cc1C,6.7,-0.1
CCNC(=O)C[C@@H]1CC[C@H]2[C@@H](COc3ccc(NC(=O)Nc4ccccc4Cl)cc3C(=O)N2C)O1,0.0,0.2
C[C@H](CO)N1C[C@H](C)[C@@H](CN(C)C(=O)Nc2ccc3c(c2)OCO3)Oc2c(NC(=O)NC3CCCCC3)cccc2C1=O,.,0.2
O=C(Nc1cc(-c2ccccc2)nn1-c1ccccc1)c1ccccc1F,-0.1,-0.2
O=C(C[C@@H]1CC[C@H]2NC[C@H](O)COC[C@@H]2O1)Nc1ccccc1,0.2,0.2
Cc1ccccc1C(=O)N1CCN(S(=O)(=O)c2cccs2)CC1,-0.1,0.6
C[C@@H]1CN([C@H](C)CO)C(=O)c2cccc(NS(C)(=O)=O)c2O[C@H]1CN(C)Cc1ccc(Oc2ccccc2)cc1,3.8,-0.1
COc1cccc(C2c3c(oc4ccccc4c3=O)C(=O)N2CCCN2CCOCC2)c1OC (stereo not drawn),45.9*,.
CN1C(=CC=C2C=C(I)C(=O)C(I)=C2)C(C)(C)c2ccccc21,163.2*,-0.2
CC1CCN(c2nc3c(N)ncnc3n2[C@@H]2O[C@H](CO)[C@@H](O)[C@H]2O)CC1,0.3,0.2
Cc1ccc(S(=O)(=O)N2CCN(C(=O)COC(=O)c3ccccc3Cl)CC2)c(C)c1,-1.5,-0.7
COc1cccc(CN2CC3(C2)CN(C(=O)C2CC2)[C@H](CO)c2c3c3ccc(OC)cc3n2C)c1,-0.4,0.3
Cc1cccc(NC(=O)NCc2ccc3c(c2)cc(C)n3C)c1,55.8*,0.0
CC(C)NC(=O)Nc1cccc2c1O[C@@H](CN(C)Cc1ccc(Cl)c(Cl)c1)[C@@H](C)CN([C@H](C)CO)C2=O,44.1*,-0.1
C[C@H](CO)N1C[C@H](C)[C@@H](CN(C)Cc2ccc(Oc3ccccc3)cc2)Oc2ccc(NC(=O)Cn3cnnn3)cc2C1=O,-9.1,0.2
CCCCC(=O)N/N=C/c1ccc(-c2ccc([N+](=O)[O-])cc2)o1,.,0.1
